Pf Dd2 growth: P. falciparum Dd2 growth inhibition | SYBR Green, 72 h; stronger effect = lower value | activity change, % at 10 µM | actives 2.3% (n = 94,000); in the data active = activity change below about -80%; inconclusive = no clear call, values can overlap the other calls
IDH1 mut inh: IDH1 R132H (human) inhibition; IDH1 R132H reductase, diaphorase/resazurin fluorescence, 60 min; AID 624101; inhibition, % at 10 µM; O75874; actives 0.18% (n = 70,000); in the data active = inhibition above about 34%; inconclusive = no clear call, values can overlap the other calls; inactive = below about 11%
Target sequence (O75874 whole entry R132H): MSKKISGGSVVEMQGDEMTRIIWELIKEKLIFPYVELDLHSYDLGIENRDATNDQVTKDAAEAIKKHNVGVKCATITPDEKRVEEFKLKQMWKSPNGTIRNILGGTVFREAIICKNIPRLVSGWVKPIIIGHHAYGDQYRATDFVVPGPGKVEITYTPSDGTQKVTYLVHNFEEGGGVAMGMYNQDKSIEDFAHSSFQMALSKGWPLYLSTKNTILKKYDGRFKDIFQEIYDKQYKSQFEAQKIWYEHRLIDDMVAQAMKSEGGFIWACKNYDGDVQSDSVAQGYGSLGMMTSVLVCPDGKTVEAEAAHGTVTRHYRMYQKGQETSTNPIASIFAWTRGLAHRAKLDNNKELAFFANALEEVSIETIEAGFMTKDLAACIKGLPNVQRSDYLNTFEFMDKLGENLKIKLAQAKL
GASC1 inh: blocks human GASC-1 (KDM4C) demethylase activity; Q9H3R0; inhibition, % at 12.5 µM; actives 0.15% (n = 96,000); GST-KDM4C 2-372, H3K9me3 peptide, LANCE TR-FRET;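 active = mean replicate inhibition above about 25%, with at least 55% of replicates also reaching it, limit read from the data, passing the limit was not always enough; inconclusive = only one of those two conditions met; inactive = neither condition met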
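System: N-terminal GST-fused human GASC-1 (KDM4C) fragment, residues 2-372 / Amount: 10 nM GST-KDM4C in enzyme reaction / Also added: H3K9me3 peptide with Fe(II)/2OG / Times: 30 min demethylation and 1 h detection at room temperature / Signal: LANCE TR-FRET / Read-out basis: Fall in 671/618 emission ratio as inhibition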
T cruzi growth-1: blocks T. cruzi growth in NIH3T3 culture; inhibition, % at 8.34 µM; actives 5.9% (n = 77,000); AID 624255; T. cruzi beta-gal in NIH3T3, GalScreen luminescence, 90 h;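 active = mean inhibition above about 93%, with at least 55% of replicates each passing it, limit read from the data, passing the limit was not always enough; inconclusive = only one of those two conditions holds; inactive = neither condition holds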
T cruzi growth-2: Trypanosoma cruzi proliferation inhibition; AID 651739; shares compounds with T cruzi growth-1; T. cruzi beta-gal in NIH3T3, GalScreen luminescence, 90 h; inhibition, % at 8.35 µM; actives 72% (n = 5,600);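 active = mean replicate inhibition above about 95% and at least 55% of replicates individually reaching it, limit read from the data; inconclusive = only one of the two criteria is met; inactive = neither criterion is met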
T cruzi growth-3: inhibitors of T. cruzi proliferation; shares compounds with T cruzi growth-1; T. cruzi beta-gal in NIH3T3, GalScreen luminescence, 90 h; inhibition, % at 2.09 µM; actives 21% (n = 5,600); AID 651740;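 active = mean inhibition above about 95%, with at least 55% of replicates also reaching it, limit read from the data; inconclusive = meets just one of the two conditions; inactive = meets neither condition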
3T3 cytotox: NIH/3T3 (mouse) viability loss; shares compounds with T cruzi growth-1; NIH/3T3 viability, CellTiter-Glo ATP luminescence, 90 h; cytotoxicity (signal decrease), % at 8.35 µM; actives 14% (n = 5,600); AID 651742;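 active = mean signal decrease across replicates above about 35% based on untreated-well scatter, with enough replicates individually passing, limit read from the data; inconclusive = no rule stated though some were filed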
NIH3T3 tox 2: kills mouse NIH/3T3 fibroblasts; shares compounds with T cruzi growth-1; actives 56% (n = 5,600); NIH/3T3 viability, CellTiter-Glo ATP luminescence, 90 h; AID 651744; inhibition, % at 24.9 µM;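 active = mean loss of cell viability signal at or above a set limit, and enough replicates individually reaching it; inconclusive = meets only the mean limit or only the replicate share; inactive = meets neither condition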
A number is an active result; i = inactive; ? = inconclusive; nt = no result given; ! = not active in a repeat. The list is not random: actives were taken first. Their share in the collection is about 5.8%.

SMILES	Pf Dd2 growth	IDH1 mut inh	GASC1 inh	T cruzi growth-1	T cruzi growth-2	T cruzi growth-3	3T3 cytotox	NIH3T3 tox 2
N#C[C@@H]1[C@H](c2ccc(C#CC3CCCC3)cc2)[C@@H](CO)N1S(=O)(=O)c1ccccc1	i	nt	i	97.5	96.3	106.9	i	107.7
O=C(C[C@H]1C[C@@H]2c3cc(NC(=O)c4ccc5c(c4)OCO5)ccc3O[C@@H]2[C@@H](CO)O1)NCC1CC1	i	i	i	i	nt	nt	nt	nt
O=C(Cc1ccccc1)N1CC[C@@H]2[C@H]1c1cc(-c3ccccc3F)ccc1N[C@@H]2CO	i	nt	i	112.7	i	i	i	53.0
O=C(Nc1ccc(C(F)(F)F)cc1)Nc1ccc2c(c1)[C@@H]1C[C@H](CC(=O)N3CCc4ccccc4C3)O[C@H](CO)[C@@H]1O2	i	i	i	119	i	122	i	i
Cc1cccc(-c2ccc([C@@H]3[C@H]4CN(S(=O)(=O)c5cccc(C)c5)CCCCN4[C@H]3CO)cc2)c1	i	nt	i	110	104	115	i	56
C[C@H]1CN([C@@H](C)CO)S(=O)(=O)c2ccc(C3=CCCCC3)cc2O[C@H]1CN(C)Cc1ccccc1	i	i	i	120.1	i	i	68.5	105.4
O=C(C[C@H]1CC[C@@H]2[C@H](COC[C@@H](O)CN2C(=O)Nc2ccc(Cl)c(Cl)c2)O1)NCc1ccncc1	i	nt	i	111	i	i	i	i
O=C(Nc1cccc(F)c1)N1CCCCN2[C@H](CO)[C@@H](c3ccc(-c4ccccc4F)cc3)[C@@H]2C1	i	nt	i	i	nt	nt	nt	nt
CC(C)(C)OC(=O)NC1(/C=N/NC(=O)CCCCCCC(=O)NO)CCCC1	nt	i	nt	nt	nt	nt	nt	nt
C[C@@H]1CN([C@H](C)CO)C(=O)Cc2cc(NC(=O)CCN3CCOCC3)ccc2O[C@H]1CN(C)C(=O)Nc1ccc(F)cc1	i	i	i	99.2	i	i	i	i
C[C@H](CO)N1C[C@H](C)[C@H](CN(C)C(=O)Nc2ccc(F)cc2)OCCCC[C@H](C)Oc2ccc(NC(=O)c3ccccc3)cc2C1=O	i	i	i	?	107	i	i	i
C/C=C/c1ccc([C@H]2[C@@H](CO)N(c3nc(CC)cs3)[C@H]2C#N)cc1	i	nt	i	101	i	i	i	26
C[C@H]1CCCCO[C@H](CN(C)C(=O)Nc2ccc(F)cc2)[C@@H](C)CN([C@@H](C)CO)C(=O)c2cc(NC(=O)Cc3ccccc3)ccc2O1	i	nt	i	104.7	108.9	i	i	i
C[C@@H]1CCCCO[C@H](CN(C)C(=O)CCCN(C)C)[C@H](C)CN([C@@H](C)CO)C(=O)c2cc(NS(C)(=O)=O)ccc2O1	nt	i	i	i	nt	nt	nt	nt
C[C@@H]1CN([C@@H](C)CO)C(=O)c2cc(NC(=O)Nc3ccc4c(c3)OCO4)ccc2O[C@@H](C)CCCCO[C@@H]1CN(C)C	nt	nt	i	i	nt	nt	nt	nt
C[C@@H]1CCCCO[C@@H](CN(C)S(=O)(=O)c2ccc(Cl)cc2)[C@H](C)CN([C@@H](C)CO)C(=O)c2cc(NS(C)(=O)=O)ccc2O1	i	i	i	i	nt	nt	nt	nt
CC(=O)N1CCCCN2[C@@H](CO)[C@@H](c3ccc(-c4ccc(C)cc4)cc3)[C@@H]2C1	i	nt	i	106	i	i	36	66
COc1ccc2c3c([nH]c2c1)[C@H](CO)N(Cc1nccs1)CC31CN(C(=O)C2CCC2)C1	i	nt	i	nt	nt	nt	nt	nt
C[C@H](CO)N1C[C@H](C)[C@H](CN(C)C(=O)Nc2cccc3ccccc23)Oc2ccc(NC(=O)Nc3ccc(C(F)(F)F)cc3)cc2C1=O	i	i	i	i	nt	nt	nt	nt
CC(C)NC(=O)N(C)C[C@H]1Oc2cc(-c3ccncc3)ccc2S(=O)(=O)N([C@@H](C)CO)C[C@H]1C	i	i	i	?	i	i	i	i
C[C@@H]1CN([C@@H](C)CO)S(=O)(=O)c2ccc(C#Cc3ccccn3)cc2O[C@H]1CN(C)Cc1ccc(F)cc1	i	i	i	128	97	?	50	39
COCC#Cc1ccc([C@@H]2[C@H](CO)N3CCCCN(S(=O)(=O)c4ccccc4C)C[C@@H]23)cc1	i	nt	i	i	nt	nt	nt	nt
CC(=O)N1CCCCN2[C@H](C1)[C@H](c1ccc(-c3ccc(C)cc3)cc1)[C@@H]2CO	i	nt	i	100	106	i	i	29
O=C(c1ccncc1)N1C[C@@H]2[C@H](c3ccccc31)[C@H](CO)N2C(=O)Nc1ccccc1Cl	i	nt	i	i	nt	nt	nt	nt
Cc1ccc(S(=O)(=O)N(C)C[C@H]2OCCCC[C@@H](C)Oc3ccc(NC(=O)Nc4ccc5c(c4)OCO5)cc3C(=O)N([C@@H](C)CO)C[C@H]2C)cc1	i	i	i	nt	nt	nt	nt	nt
SMILES	Pf Dd2 growth	IDH1 mut inh	GASC1 inh	T cruzi growth-1	T cruzi growth-2	T cruzi growth-3	3T3 cytotox	NIH3T3 tox 2
COc1ccccc1-c1ccc2c(c1)[C@H]1[C@H](CCN1C(=O)C1CCCCC1)[C@@H](CO)N2	i	nt	i	i	nt	nt	nt	nt
C[C@@H]1CN([C@@H](C)CO)C(=O)Cc2cc(NC(=O)CCN3CCOCC3)ccc2O[C@H]1CN(C)S(=O)(=O)c1cccs1	i	i	i	i	nt	nt	nt	nt
C[C@H]1CN([C@@H](C)CO)C(=O)Cc2cc(NC(=O)Nc3cccc4ccccc34)ccc2O[C@H]1CN(C)Cc1ccc(Oc2ccccc2)cc1	i	i	i	i	nt	nt	nt	nt
O=C(NC[C@@H]1N[C@@H](CO)[C@@H]1c1ccc(-c2ccccc2F)cc1)c1ccccn1	i	nt	i	102	i	i	i	i
C[C@@H]1CCCCO[C@H](CN(C)C(=O)C2CCCCC2)[C@@H](C)CN([C@H](C)CO)C(=O)c2cc(N(C)C)ccc2O1	i	i	i	103!	i	i	i	i
C[C@@H]1CCCCO[C@H](CN(C)Cc2ccc3c(c2)OCO3)[C@H](C)CN([C@@H](C)CO)C(=O)c2cc(N(C)C)ccc2O1	i	i	nt	i	nt	nt	nt	nt
CCCC#Cc1ccc([C@H]2[C@@H](CO)N3CCCCN(S(=O)(=O)c4ccccc4C)C[C@H]23)cc1	i	nt	i	108	103	?	52	103
CCCN1[C@H](C(=O)N(C)C)[C@@H](CO)[C@@H]2Cn3c(ccc(/C=C/c4ccccc4)c3=O)[C@@H]21	nt	nt	i	i	nt	nt	nt	nt
C[C@H](CO)N1C[C@H](C)[C@@H](CN(C)C(=O)Nc2ccc(F)cc2)OCCCC[C@H](C)Oc2ccc(NC(=O)Cc3ccccc3)cc2C1=O	i	nt	i	98.0	?	i	i	i
CC(C)CC#Cc1ccc2c(c1)O[C@@H](CN(C)C(=O)CC1CC1)[C@@H](C)CN([C@@H](C)CO)S2(=O)=O	i	i	i	nt	nt	nt	nt	nt
